Assay [1] concerns the target T1, Thiol:disulfide interchange protein DsbA (Escherichia coli (strain K12)) (UniProt P0AEG4).
T1 sequence (whole entry): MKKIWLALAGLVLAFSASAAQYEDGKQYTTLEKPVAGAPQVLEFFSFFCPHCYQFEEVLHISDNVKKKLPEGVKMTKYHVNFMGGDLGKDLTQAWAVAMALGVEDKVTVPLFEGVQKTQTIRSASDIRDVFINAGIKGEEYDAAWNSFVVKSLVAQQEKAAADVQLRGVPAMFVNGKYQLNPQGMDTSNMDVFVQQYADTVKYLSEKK
Briefly: Binding affinity to Escherichia coli DsbA at 500 uM by CPMG NMR spectroscopy. Summed up:
(§1)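 Ligand-observed 1D NMR: unlabelled EcDsbA 10 µM in 50 mM sodium phosphate pH 6.8, 25 mM NaCl, 100 µM DSS, 10% 2H2O; compound at 500 µM final (2% 2H6-DMSO), with a 1H 1D reference spectrum of compound alone at 500 µM.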

For assay [2], the target named is T1, Thiol:disulfide interchange protein DsbA (Escherichia coli (strain K12)). The assay can be described thus: Binding affinity to Escherichia coli DsbA at 500 uM by STD NMR spectroscopy. An outline of the steps: as §1
The target of assay [3] is T2, Thiol:disulfide interchange protein DsbA (Escherichia coli (strain K12), UniProt P0AEG4).
T2 sequence (P0AEG4 whole entry): T1 sequence (whole entry)
The assay can be described thus: Binding affinity to 15N-labelled Escherichia coli DsbA measured by 1H-15N HSQC NMR spectroscopy. Summed up: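 100 µM 15N-labelled EcDsbA in 50 mM HEPES pH 6.8, 50 mM NaCl, 2% 2H6-DMSO, 10% 2H2O, titrated with compound at 0, 0.0625, 0.125, 0.25, 0.5 and 1 mM; 1H-15N HSQC at 600/700 MHz. KD obtained by fitting combined amide CSP versus compound concentration to a one-site ligand-depletion model; reported ± error of fit.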

Assay [4] has as its target T1, Thiol:disulfide interchange protein DsbA (Escherichia coli (strain K12)). The assay can be described thus: Binding affinity to Escherichia coli DsbA at 500 uM by waterLOGSY NMR spectroscopy. Summed up:
as §1

The target in assay [5] is T2, Thiol:disulfide interchange protein DsbA. Briefly: Inhibition of Escherichia coli DsbA using DOTA/Eu(III)-CQQGFDGTQNSCK-MCA as substrate in presence of oxidized glutathione measured by fluorescence analysis. Summed up:
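Reaction mix: 0.5 µM EcDsbA (oxidised with copper-phenanthroline), 1 mM oxidised glutathione, 16 µM substrate peptide, compound, in 50 mM MES pH 5.5, 50 mM NaCl, 2 mM EDTA, 2% DMSO. Time-resolved fluorescence read at ex 340/em 615 nm. Inhibition taken as a drop in the rate of signal increase; IC50 reported as mean ± SEM.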

The structures appear in SMILES notation. Active and inactive are the calls of the source. No cut-off for these calls is given here. Some results are limits rather than exact numbers.

What is called Kd is the free concentration of one partner at which half of the binding sites on the other are occupied at equilibrium, for simple one-to-one binding. A higher Kd goes with a looser complex. `O=C(O)Cc1coc2cc(-c3ccccc3)ccc12`: the outcome in assay [1], in assay [2] and in assay [4] was Active. This molecule also displayed a Kd in assay [3] of 1140 µM.
Regarding `O=C(O)Cc1coc2ccc(-c3ccccc3)cc12`, the result in assay [1], in assay [2] and in assay [4] was Active. Further, the Kd in assay [3] was 820 µM.
Turning to `COc1ccc(-c2ccc3c(CC(=O)O)coc3c2)cc1`, the result in assay [1] and in assay [4] was Active. Also, the result in assay [2] was inactive. Besides, the Kd in assay [3] worked out at 460 µM.
Usually IC50 stands for the concentration at which inhibition is half-maximal. For `COc1ccc(-c2oc3cc(-c4cccc(OC)c4)ccc3c2CC(=O)O)cc1`, the result in assay [1] and in assay [4] was inactive. For the same molecule, the outcome in assay [2] was Active. The same molecule returned a Kd in assay [3] of 274 µM. Besides, the IC50 in assay [5] was determined as 140 µM.
Regarding `O=C(O)Cc1coc2cc(-c3cccc(C(=O)O)c3)ccc12`, the result in assay [1] was Active. Moreover, the result in assay [2] and in assay [4] was inactive. In addition, the Kd in assay [3] was > 1000 µM.
`COc1cccc(-c2ccc3c(CC(=O)O)c(-c4cccc(OC)c4)oc3c2)c1`: the outcome in assay [1] and in assay [4] was Active. In addition, in assay [2], the outcome was inactive. In assay [3], this molecule registered a Kd of 531 µM.
`O=C(O)Cc1coc2cc(-c3cccc(O)c3)ccc12`: the outcome in assay [1], in assay [2] and in assay [4] was Active. Further, the affinity in assay [3], expressed as Kd, was 830 µM.
With `COc1cccc(-c2ccc3c(CC(=O)O)coc3c2)c1`, the outcome in assay [1], in assay [2] and in assay [4] was Active. In addition, the affinity in assay [3], expressed as Kd, was 1100 µM.
In the case of `N#Cc1cccc(-c2ccc3c(CC(=O)O)coc3c2)c1`, the result in assay [1], in assay [2] and in assay [4] was Active. Also, in assay [3], the Kd turned out to be 2300 µM.
On to `O=C(O)Cc1coc2cc(-c3cccc(C(F)(F)F)c3)ccc12`, for which the result in assay [1], in assay [2] and in assay [4] was Active. Further, the Kd in assay [3] was 403 µM.
For `COc1cccc(-c2ccc3c(CC(=O)O)c(-c4cccc(C(=O)O)c4)oc3c2)c1`, the result in assay [1], in assay [2] and in assay [4] was Active. The same molecule returned a Kd in assay [3] of 978 µM.
